Series [1] has as its system Mus musculus. In words: Ex-vivo inhibition of CETP activity in transgenic mouse harboring human CETP/human ApoA1 gene at 30 mg/kg, po measured after 8 hrs. Format: functional. In outline: (§1)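 Male hCETP/hApoA1 heterozygous dual transgenic mice given 30 mg/Kg orally in corn oil (79.5%)/oleic acid (20%)/labrafil (0.5%); blood taken over an 8 h time course; serum tested ex vivo for CETP activity and in vivo serum HDL-c measured.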

Series [2] is described as follows: Oral bioavailability in Sprague-Dawley rat at 3 mg/kg after 72 hrs. Format: ADME, organism-based. Conditions: in vivo.
Series [3] concerns Mus musculus. Put plainly: Increase in HDL-cholesterol level in transgenic mouse harboring human CETP/human ApoA1 gene at 30 mg/kg, po measured after 8 hrs. Format: functional. In outline: as §1
A short description of series [4]: Oral bioavailability in cynomolgus monkey at 3 mg/kg after 72 hrs. The conditions noted are these: in vivo. It is filed as ADME, organism-based, Macaca fascicularis.
In another series the test system is cortisol synthase mRNA. In words: Induction of cortisol synthase mRNA level in human NCI-H295 cells by in vitro branched DNA method relative to control. Conditions: read-out: FC. Format: cell-based. In outline:
(§2)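 Human adrenal H295 cells were assayed in vitro. CYP11B2 (aldosterone synthase) and CYP11B1 (cortisol synthase) mRNA were quantified by branched DNA, and induction was expressed relative to untreated control.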

The nature of series [5]: Oral bioavailability in beagle dog at 3 mg/kg after 72 hrs. It is filed as ADME, organism-based, Canis lupus familiaris. The conditions noted are these: in vivo.
Series [6] in a line: Clearance in cynomolgus monkey at 1 mg/kg, iv and 3 mg/kg, po after 72 hrs. Format: ADME, organism-based, Macaca fascicularis. Conditions: in vivo.
Series [7] in a line: Clearance in Sprague-Dawley rat at 1 mg/kg, iv and 3 mg/kg, po after 72 hrs. The conditions noted are these: in vivo. It is filed as ADME, organism-based.
For series [8], the target named is T1, Cholesteryl ester transfer protein (Homo sapiens, UniProt P11597).
T1 sequence (P11597 whole entry): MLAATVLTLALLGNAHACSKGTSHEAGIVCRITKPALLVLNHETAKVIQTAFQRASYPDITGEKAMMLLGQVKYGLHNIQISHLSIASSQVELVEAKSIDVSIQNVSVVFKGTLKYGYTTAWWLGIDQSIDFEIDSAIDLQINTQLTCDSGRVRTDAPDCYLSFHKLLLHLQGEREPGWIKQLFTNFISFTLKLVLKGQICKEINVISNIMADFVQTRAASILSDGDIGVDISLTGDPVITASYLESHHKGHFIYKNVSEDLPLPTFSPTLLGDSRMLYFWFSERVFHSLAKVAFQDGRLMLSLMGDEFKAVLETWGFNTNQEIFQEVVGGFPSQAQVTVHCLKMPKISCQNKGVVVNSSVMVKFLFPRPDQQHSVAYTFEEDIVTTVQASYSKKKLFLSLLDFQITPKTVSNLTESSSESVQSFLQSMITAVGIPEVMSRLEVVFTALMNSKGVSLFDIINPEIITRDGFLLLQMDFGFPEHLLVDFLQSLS
In words: Inhibition of CETP in human plasma assessed as reduction in fluorescent intensity by fluorescence analysis.

Series [9] in a line: Clearance in beagle dog at 1 mg/kg, iv and 3 mg/kg, po after 72 hrs. It is filed as ADME, organism-based, Canis lupus familiaris. The conditions noted are these: in vivo.
Series [10] concerns aldosterone synthase mRNA. In words: Induction of aldosterone synthase mRNA level in human NCI-H295 cells by in vitro branched DNA method relative to control. It is filed as cell-based. The conditions noted are these: read-out: FC. In outline:
as §2

The nature of series [11]: Induction of cortisol synthase mRNA level in human NCI-H295 cells by in vitro branched DNA method. Format: cell-based.

A word on the inhibition in vivo: it is the relative decrease from the control value, in per cent. What is called bioavailability is the share of a dose that reaches the circulation, judged against a reference dose that is usually intravenous. By IC50 is commonly meant the concentration needed to halve the response being measured.

`CC[C@@H]1C[C@H](N(Cc2cc(C(F)(F)F)cc(C(F)(F)F)c2)c2nnn(C)n2)c2nc(C(F)(F)F)ccc2N1C(=O)OC(C)C`: in the series on Mus musculus [1], the inhibition in vivo at 30 mg/kg was 91.6%. For the same molecule, the results for the bioavailability in [2], in [4] and in series [5] were 31%, 18% and 49%, respectively. This molecule also displayed an Activity with Mus musculus [3] of 134%. The fold induction (with cortisol synthase mRNA; in [10]) was 10 throughout. Also, the clearance in series [6] was 0.7 mL/min/kg; in series [7] it was 5.5 mL/min/kg; in series [9], 1.5 mL/min/kg. The IC50 in series [8] worked out at 23 nM.

With `CC[C@@H]1C[C@H](N(Cc2cc(C(F)(F)F)cc(C(F)(F)F)c2)c2nnn(C)n2)c2nc(C)ccc2N1C(=O)OC(C)C`, the inhibition in vivo at 30 mg/kg in the series on Mus musculus [1] amounted to 105%. The figures for the bioavailability in series [2] and in [4] were 18% and 32%, respectively. Moreover, the Activity in the series on Mus musculus [3] stood at 147.8%. For the same molecule, the clearance in series [6] was 2.2 mL/min/kg; in series [7], 16.4 mL/min/kg. Besides, the IC50 in [8] came out at 22 nM.

As to `Cc1cc(C)c2c(c1)[C@@H](N(Cc1cc(C(F)(F)F)cc(C(F)(F)F)c1)c1nnn(C)n1)CCCN2C[C@H]1CC[C@H](C(=O)O)CC1` [EVACETRAPIB], the IC50 in series [8] was 26 nM.

On to `CCOC(=O)N1c2ccc(C(F)(F)F)cc2[C@@H](N(Cc2cc(C(F)(F)F)cc(C(F)(F)F)c2)C(=O)OC)C[C@H]1CC` [TORCETRAPIB], for which the Activity entry in [11] is “Toxic”.

(Values after ChEMBL document CHEMBL2016576, “Design, synthesis and structure-activity-relationship of 1,5-tetrahydronaphthyridines as CETP inhibitors” (Bioorg Med Chem Lett, 2012).)
